The nature of assay [1]: Cytotoxicity against human KB-3-1 cells after 96 hrs by MTA assay. The assay is classed as functional, cell-based. Particulars: KB 3-1, 96 h. In short, it runs like this:
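KB-3-1 cells grown in DMEM with 10% fetal calf serum, 2 mM L-glutamine, penicillin/streptomycin, 10 mM HEPES (pH 7.4). Exposed to nine serial drug dilutions in triplicate for 96 h (four doubling times); microculture tetrazolium read-out. IC50 is the concentration reducing optical density by 50% relative to untreated controls.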

In a further assay the test system is L1210. Nature of the assay: Cytotoxicity against mouse L1210 cells after 48 hrs by MTA assay. In kind it is functional, cell-based. The note with it: L1210, 48 h. The method in brief:
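L1210 cells maintained in RPMI 1640 plus 10% fetal calf serum, 2 mM L-glutamine, penicillin/streptomycin and 10 mM HEPES (pH 7.4). Drug given at nine serial dilutions, triplicate, for 48 h (four doubling times), then tetrazolium microculture assay. IC50 is the concentration giving 50% lower optical density than untreated controls.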

By IC50 is commonly meant the concentration needed to halve the response being measured. High values mean a need for much substance, low ones inhibition by little substance.

With `Cn1c2cc3ccc(Br)cc3cc2c(=O)c2c(O)cc3c(c21)C=CC(C)(C)O3`, the values for the 50% inhibitory concentration (IC50) (in assay [1]; with L1210) were 14300 nM and 645 nM, respectively.

For `COc1cc2c(c3c1c(=O)c1c4ccccc4ccc1n3C)[C@H]1OC(=O)O[C@H]1C(C)(C)O2` (racemic), the figures for the half-inhibitory concentration (IC50) (in assay [1]; in the assay on L1210) were 15 nM and 59 nM, respectively. The like results for `COc1cc2c(c3c1c(=O)c1c4ccccc4ccc1n3C)[C@@H](OC(C)=O)[C@@H](OC(C)=O)C(C)(C)O2` (racemic) were, in that order, 140 nM and 730 nM.

For `COc1cc2c(c3c1c(=O)c1cc4cc(Br)ccc4cc1n3C)[C@@H](OC(C)=O)[C@@H](OC(C)=O)C(C)(C)O2` (racemic), the IC50 turned out to be 115 nM in assay [1] and 600 nM in the assay with L1210. The like results for `COc1cc2c(c3c1c(=O)c1cc4cc(Br)ccc4cc1n3C)[C@@H](O)[C@@H](O)C(C)(C)O2` (racemic) were, in that order, 36300 nM and 225 nM.

With `COc1cc2c(c3c1c(=O)c1c4ccc(Br)cc4ccc1n3C)C=CC(C)(C)O2`, the IC50 amounted to 1300 nM in assay [1] and 490 nM in the assay with L1210. The like results for `COc1cc2c(c3c1c(=O)c1c4ccc(Br)cc4ccc1n3C)[C@H]1OC(=O)O[C@H]1C(C)(C)O2` (racemic) were, in that order, 15 nM and 80 nM. Regarding `COc1cc2c(c3c1c(=O)c1cc4cc(Br)ccc4cc1n3C)[C@H]1OC(=O)O[C@H]1C(C)(C)O2` (racemic), the results for the IC50 (in assay [1]; in the assay with L1210) were 11 nM and 34 nM, respectively.

For `C#CC(C)(C)Oc1cc(O)c2c(=O)c3c4ccc(Br)cc4ccc3n3c2c1C(C)(C)C3=C`, the IC50 is 37100 nM in assay [1] and 51100 nM in the assay with L1210. On to `C=C1n2c3ccc4cc(Br)ccc4c3c(=O)c3c(O)cc(O)c(c32)C1(C)C`, for which the results for the IC50 (in assay [1]; in the assay on L1210) were 2500 nM and 7300 nM, respectively. As to `COc1cc2c(c3c1c(=O)c1cc4ccccc4cc1n3C)[C@@H](OC(C)=O)[C@@H](OC(C)=O)C(C)(C)O2` (racemic), in assay [1], the IC50 came to 95 nM. For `COc1cc2c(c3c1c(=O)c1cc4cc(Br)ccc4cc1n3C)C=CC(C)(C)O2`, the IC50 in assay [1] was found to be 9900 nM; with L1210, 2200 nM. `COc1cc2c(c3c1c(=O)c1c4ccccc4ccc1n3C)C=CC(C)(C)O2` [BENZO[A]ACRONYCINE] displayed an IC50 in assay [1] of 8600 nM. On to `COc1cc2c(c3c1c(=O)c1c4ccc(Br)cc4ccc1n3C)[C@@H](OC(C)=O)[C@@H](OC(C)=O)C(C)(C)O2` (racemic), for which the IC50 in assay [1] amounted to 40 nM; in the assay with L1210, 400 nM. Turning to `COc1cc2c(c3c1c(=O)c1cc4ccccc4cc1n3C)C=CC(C)(C)O2` [BENZO[B]ACRONYCINE], the IC50 in assay [1] turned out to be 3400 nM. As for `CC1(C)C=Cc2c(cc(O)c3c(=O)c4c(ccc5cc(Br)ccc54)[nH]c23)O1`, the results for the IC50 (in assay [1]; in the assay with L1210) were 1700 nM and 3400 nM, respectively.

Take `COc1cc2c(c3c1c(=O)c1c4ccc(Br)cc4ccc1n3C)[C@@H](O)[C@@H](O)C(C)(C)O2` (racemic): the IC50 in assay [1] is 5500 nM; in the assay on L1210, 7600 nM. In the assay on L1210, `COc1cc2c(c3c1c(=O)c1cc4ccccc4cc1n3C)[C@H]1OC(=O)O[C@H]1C(C)(C)O2` (racemic) came in with an IC50 of 16 nM.

The values above are taken from ChEMBL document CHEMBL1770063, “Synthesis and cytotoxic activity of benzo[a]acronycine and benzo[b]acronycine substituted on the A ring” (Eur J Med Chem, 2011).
